From ChEMBL document CHEMBL4368909, “Identification of Dihydrofuro[3,4- d]pyrimidine Derivatives as Novel HIV-1 Non-Nucleoside Reverse Transcriptase Inhibitors with Promising Antiviral Activities and Desirable Physicochemical Properties” (J Med Chem, 2019)
Converted amounts (≈) assume the structure as drawn.

Columns and labels:
[1] = Aqueous solubility of the compound at pH at 7.4 by HPLC analysis; type: physicochemical; settings: buffer, pH 7.4
Method in brief: (§1)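 Aqueous solubility read by HPLC in buffer at pH 2.0, 7.0 or 7.4.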

[2] = test system: Human immunodeficiency virus 1; assay: Antiviral activity against wild type HIV1 3B infected in human MT4 cells assessed as reduction in virus-induced cytopathic effect after 5 days by MTT assay; type: functional, organism-based; settings: Human immunodeficiency virus 1, 3B, MT4, 120 h
[3] = test system: Human immunodeficiency virus 1; assay: Antiviral activity against HIV1 RES056 infected in human MT4 cells assessed as reduction in virus-induced cytopathic effect after 5 days by MTT assay; type: functional, organism-based; settings: Human immunodeficiency virus 1, RES056, MT4, 120 h
MT4 = assay: Cytotoxicity against human MT4 cells after 5 days by MTT assay; type: cell-based; settings: mt4, 120 h
[4] = Selectivity ratio of CC50 for human MT4 cells to EC50 for HIV1 3B infected in human MT4 cells; type: toxicity, cell-based; settings: read-out: Ratio CC50/EC50
[5] = Selectivity ratio of CC50 for human MT4 cells to EC50 for HIV1 RES056 infected in human MT4 cells; type: toxicity, cell-based; settings: read-out: Ratio CC50/EC50
[6] = test system: Human immunodeficiency virus 1; assay: Antiviral activity against HIV1 harboring reverse transcriptase L100I mutant infected in human MT4 cells assessed as reduction in virus-induced cytopathic effect after 5 days by MTT assay; type: functional, organism-based; settings: Human immunodeficiency virus 1, MT4, 120 h
[7] = test system: Human immunodeficiency virus 1; assay: Antiviral activity against HIV1 harboring reverse transcriptase K103N mutant infected in human MT4 cells assessed as reduction in virus-induced cytopathic effect after 5 days by MTT assay; type: functional, organism-based; settings: Human immunodeficiency virus 1, MT4, 120 h
[8] = test system: Human immunodeficiency virus 1; assay: Antiviral activity against HIV1 harboring reverse transcriptase Y181C mutant infected in human MT4 cells assessed as reduction in virus-induced cytopathic effect after 5 days by MTT assay; type: functional, organism-based; settings: Human immunodeficiency virus 1, MT4, 120 h
[9] = test system: Human immunodeficiency virus 1; assay: Antiviral activity against HIV1 harboring reverse transcriptase Y188L mutant infected in human MT4 cells assessed as reduction in virus-induced cytopathic effect after 5 days by MTT assay; type: functional, organism-based; settings: Human immunodeficiency virus 1, MT4, 120 h
[10] = test system: Human immunodeficiency virus 1; assay: Antiviral activity against HIV1 harboring reverse transcriptase E138K mutant infected in human MT4 cells assessed as reduction in virus-induced cytopathic effect after 5 days by MTT assay; type: functional, organism-based; settings: Human immunodeficiency virus 1, MT4, 120 h
[11] = test system: Human immunodeficiency virus 1; assay: Antiviral activity against HIV1 harboring reverse transcriptase F227L/V106A double mutant infected in human MT4 cells assessed as reduction in virus-induced cytopathic effect after 5 days by MTT assay; type: functional, organism-based; settings: Human immunodeficiency virus 1, MT4, 120 h
[12] = Selectivity ratio of CC50 for human MT4 cells to EC50 for HIV1 harboring reverse transcriptase L100I mutant infected in human MT4 cells; type: toxicity, cell-based; settings: read-out: Ratio CC50/EC50
[13] = Selectivity ratio of CC50 for human MT4 cells to EC50 for HIV1 harboring reverse transcriptase K103N mutant infected in human MT4 cells; type: toxicity, cell-based; settings: read-out: Ratio CC50/EC50
[14] = Selectivity ratio of CC50 for human MT4 cells to EC50 for HIV1 harboring reverse transcriptase Y181C mutant infected in human MT4 cells; type: toxicity, cell-based; settings: read-out: Ratio CC50/EC50
[15] = Selectivity ratio of CC50 for human MT4 cells to EC50 for HIV1 harboring reverse transcriptase Y188L mutant infected in human MT4 cells; type: toxicity, cell-based; settings: read-out: Ratio CC50/EC50
[16] = Selectivity ratio of CC50 for human MT4 cells to EC50 for HIV1 harboring reverse transcriptase E138K mutant infected in human MT4 cells; type: toxicity, cell-based; settings: read-out: Ratio CC50/EC50
[17] = Selectivity ratio of CC50 for human MT4 cells to EC50 for HIV1 harboring reverse transcriptase F227L/V106A double mutant infected in human MT4 cells; type: toxicity, cell-based; settings: read-out: Ratio CC50/EC50
[18] = test system: Human immunodeficiency virus 1; assay: Resistance factor, ratio of EC50 for HIV1 harboring reverse transcriptase L100I mutant to EC50 for wild type HIV1; type: functional
Method in brief: (§2)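 The resistance factor is the EC50 against the mutant strain divided by the EC50 against wild-type HIV-1. Both were measured in MT-4 cells by MTT read-out of protection from virus-induced cytopathicity.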

[19] = test system: Human immunodeficiency virus 1; assay: Resistance factor, ratio of EC50 for HIV1 harboring reverse transcriptase K103N mutant to EC50 for wild type HIV1; type: functional; method in brief: as §2
[20] = test system: Human immunodeficiency virus 1; assay: Resistance factor, ratio of EC50 for HIV1 harboring reverse transcriptase Y181C mutant to EC50 for wild type HIV1; type: functional; method in brief: as §2
[21] = test system: Human immunodeficiency virus 1; assay: Resistance factor, ratio of EC50 for HIV1 harboring reverse transcriptase Y188L mutant to EC50 for wild type HIV1; type: functional; method in brief: as §2
[22] = test system: Human immunodeficiency virus 1; assay: Resistance factor, ratio of EC50 for HIV1 harboring reverse transcriptase E138K mutant to EC50 for wild type HIV1; type: functional; method in brief: as §2
[23] = test system: Human immunodeficiency virus 1; assay: Resistance factor, ratio of EC50 for HIV1 harboring reverse transcriptase F227L/V106A double mutant to EC50 for wild type HIV1; type: functional; method in brief: as §2
[24] = target: Human immunodeficiency virus type 1 reverse transcriptase (Human immunodeficiency virus 1, UniProt Q72547); assay: Inhibition of recombinant HIV1 reverse transcriptase using (DIG)-dUTP and biotin-labeled dNTPs as substrate after 1 hr by ELISA
[25] = Aqueous solubility of the compound at pH at 7 by HPLC analysis; type: physicochemical; settings: buffer, pH 7; method in brief: as §1
[26] = Aqueous solubility of the compound at pH at 2 by HPLC analysis; type: physicochemical; settings: buffer, pH 2; method in brief: as §1
[27] = Aqueous solubility of the compound in FASSIF by HPLC analysis; type: physicochemical; settings: simulated gi fluid
Method in brief: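 Solubility read by HPLC in fasted state simulated intestinal fluid (FaSSIF).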

[28] = test system: Human immunodeficiency virus 2; assay: Antiviral activity against HIV2 ROD infected in human MT4 cells assessed as reduction in virus-induced cytopathic effect after 5 days by MTT assay; settings: Human immunodeficiency virus 2, ISOLATE ROD, MT4, 120 h

| SMILES | EC50 [2] [µM] | EC50 [3] [µM] | CC50 (MT4) [µM] | selectivity ratio [4] | selectivity ratio [5] | EC50 [6] [µM] | EC50 [7] [µM] | EC50 [8] [µM] | EC50 [9] [µM] | EC50 [10] [µM] | EC50 [11] [µM] | selectivity ratio [12] | selectivity ratio [13] | selectivity ratio [14] | selectivity ratio [15] | selectivity ratio [16] | selectivity ratio [17] | Ratio EC50 [18] | Ratio EC50 [19] | Ratio EC50 [20] | also measured |
| --- | --- | --- | --- | --- | --- | --- | --- | --- | --- | --- | --- | --- | --- | --- | --- | --- | --- | --- | --- | --- | --- |
| Cc1cc(C#N)cc(C)c1Oc1nc(NC2CCN(Cc3ccc(S(N)(=O)=O)cc3)CC2)nc2c1COC2 | 0.0028 | 0.038 | 27.5 | 9520 | 725 | 0.003 | 0.0029 | 0.0054 | 0.0152 | 0.0079 | 0.0127 | 8940 | 9220 | 5090 | 1810 | 3470 | 2270 | 1.1 | 1 | 1.9 | solubility [1]: 5.68 µg/mL (≈ 10.6 µM); Ratio EC50 [21]: 5.3; Ratio EC50 [22]: 2.7; Ratio EC50 [23]: 4.2; IC50 [24]: 0.109 µM; solubility [25]: 10.3 µg/mL (≈ 19.3 µM); solubility [26]: 174 µg/mL (≈ 325 µM); solubility [27]: 8.42 µg/mL (≈ 15.7 µM); EC50 [28]: ≥ 8.37 µM |
| Cc1cc(C#N)cc(C)c1Oc1nc(NC2CCN(Cc3ccncc3)CC2)nc2c1COC2 | 0.0023 | 0.0431 | 37.6 | 15900 | 871 | 0.0041 | 0.0012 | 0.0049 | 0.0078 | 0.0062 | 0.0105 | 9040 | 31200 | 7630 | 4770 | 6020 | 3580 | 1.8 | 0.5 | 2.1 | Ratio EC50 [21]: 3.3; Ratio EC50 [22]: 2.6; Ratio EC50 [23]: 4.4; IC50 [24]: 0.056 µM; solubility [25]: 14.6 µg/mL (≈ 32 µM); solubility [26]: 223 µg/mL (≈ 488 µM); solubility [27]: 8.57 µg/mL (≈ 18.8 µM); EC50 [28]: 5.12 µM |
| Cc1cc(C#N)cc(C)c1Oc1nc(NC2CCN(Cc3ccc(C(N)=O)cc3)CC2)nc2c1SCC2 | 0.0048 | 0.0436 | 165 | 34200 | 3800 | 0.0152 | 0.005 | 0.0084 | 0.0221 | 0.0153 | 0.0365 | 9580 | 28900 | 17300 | 6590 | 9520 | 4000 | 3.3 | 1.1 | 1.8 | Ratio EC50 [21]: 4.8; Ratio EC50 [22]: 3.3; Ratio EC50 [23]: 7.9; IC50 [24]: 0.066 µM; EC50 [28]: > 165 µM |
